Activity calls are given as the source filed them. The rule behind the calls is not given here.
Experiments:
[1] = system: A549; assay: Tested against A549 lung carcinoma in the sulforhodamine B assay.; type: functional, cell-based; conditions: Homo sapiens
Method in brief: (§1)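 Sulforhodamine B assay. Cells plated at 50 000/well; drug added on day 2 at 10^1–10^-5 μg/mL in half-log steps from DMSO stock diluted in PBS, final DMSO ≤0.1%. After 8-day exposure at 37 °C, cells fixed with TCA at 4 °C for 1 h and stained 30 min with 0.4% SRB. Dye solubilized in 10 mM Tris and OD read at 564 nm. Six wells per concentration; IC50 averaged.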

[2] = system: UACC-375; assay: Inhibitory activity against […] cell line; type: functional, cell-based; conditions: Homo sapiens
[3] = system: L1210; assay: Inhibitory activity against sensitive L1210 cell lines; type: functional, cell-based; conditions: Mus musculus
[4] = system: L1210; assay: Inhibitory activity against resistant murine leukemia L1210 cell lines.; type: functional, cell-based; conditions: Mus musculus
[5] = system: MCF7; assay: Tested against […] breast carcinoma (doxorubicin resistant) cell line in the sulforhodamine B assay.; type: functional, cell-based; conditions: Homo sapiens; method in brief: as §1
[6] = system: MCF7; assay: Tested against […] breast carcinoma (mitoxantrone resistant)cell line in the sulforhodamine B assay.; type: functional, cell-based; conditions: Homo sapiens; method in brief: as §1
[7] = system: OVCAR-3; assay: Inhibitory activity against OVCAR-3 cell line; type: functional, cell-based; conditions: Homo sapiens
[8] = organism: Rattus norvegicus; assay: Cardiotoxicity by a neonatal rat heart myocyte assay; type: toxicity
Method in brief: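 Neonatal rat heart myocytes exposed to drug for 1 h. Read-out is the ATP/protein ratio relative to untreated control myocytes. IC50 is the 1-h concentration that reduces this ratio to 50% of control.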

[9] = system: Tumor cell line; assay: An average for IC50 values in the two solid tumor cell lines.; type: functional, cell-based
[10] = system: WiDr; assay: Tested against WiDr colon carcinoma (resistant) in the sulforhodamine B assay.; type: functional, cell-based; conditions: Homo sapiens; method in brief: as §1
[11] = Toxicity ratio determined by the quotient of IC50 values in the myocytes divided by the average value in the three tumor lines.; type: functional
Method in brief: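 Ratio is the myocyte cardiotoxicity IC50 (1-h exposure, ATP/protein ratio versus untreated myocytes) divided by the mean IC50 in sensitive L1210 and the two human tumor lines, measured with continuous exposure.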

[12] = An average for IC50 values in the two solid tumor cell lines and sensitive L1210 leukemia cell line.; type: functional, cell-based
[13] = system: MCF7; assay: Tested against […] breast carcinoma (sensitive) cell line in the sulforhodamine B assay.; type: functional, cell-based; conditions: Homo sapiens; method in brief: as §1
[14] = system: L1210; assay: Compound was tested against L1210 leukemia at % increase in life span (ILS) in mice at 8 mg/kg dosage.; type: functional; conditions: Mus musculus
Method in brief: (§2)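 Male DBA/2J mice, 10 per group, inoculated ip on day 0 with 10^6 freshly harvested leukemia cells. Compound given ip in equal doses on days 1, 5 and 9; controls received saline ip on the same days. Highest dose set 10% below the acute LD10. %ILS = 100 × (treated − control)/control, using median life span per group; value reported at highest nontoxic dose.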

[15] = system: WiDr; assay: Tested against WiDr colon (sensitive) in the sulforhodamine B assay.; type: functional, cell-based; conditions: Homo sapiens; method in brief: as §1
[16] = system: A549; assay: Compound was tested against A549 lung carcinoma cell line in the sulforhodamine B assay.; type: functional, cell-based; conditions: Homo sapiens; method in brief: as §1
[17] = system: WiDr; assay: Compound was tested against WiDr colon carcinoma (resistant)cell line in the sulforhodamine B assay.; type: functional, cell-based; conditions: Homo sapiens; method in brief: as §1
[18] = system: WiDr; assay: Compound was tested against WiDr colon (sensitive) cell line in the sulforhodamine B assay.; type: functional, cell-based; conditions: Homo sapiens; method in brief: as §1
[19] = system: A549; assay: Compound tested against A549 lung carcinoma in the sulforhodamine B assay.; type: functional, cell-based; conditions: Homo sapiens; method in brief: as §1
[20] = system: L1210; assay: Compound was tested against L1210 leukemia at % increase in life span (ILS) in mice at 8 mg/kg dosage; Not active; type: functional, organism-based; set-up: dose 8 mg/kg; conditions: Mus musculus
[21] = system: WiDr; assay: Compound tested against WiDr colon carcinoma (resistant) in the sulforhodamine B assay.; type: functional, cell-based; conditions: Homo sapiens; method in brief: as §1
[22] = system: WiDr; assay: Compound tested against WiDr colon (sensitive) in the sulforhodamine B assay.; type: functional, cell-based; conditions: Homo sapiens; method in brief: as §1
[23] = system: B16; assay: Compound was tested against sc B16 melanoma at % tumor growth inhibition(TGI) in mice at 6 mg/kg dosage; no palpable tumor; type: functional; conditions: Mus musculus, route subcutaneous, read-out: TGI
[24] = system: P388; assay: Compound was tested against P388 leukemia at % increase in life span (ILS) in mice at 5 mg/kg dosage.; type: functional; conditions: Mus musculus; method in brief: as §2

SMILES | IC50 [1] | IC50 [2] | IC50 [3] | IC50 [4] | IC50 [5] | IC50 [7] | IC50 [9] | IC50 [10] | IC50 [12] | IC50 [13] | IC50 [15] | IC50 [6] | IC50 [8] | Toxicity ratio [11] | further results
COc1ccc2c3c(c4ccccc4cc13)C(=O)N(CCN(C)C)C2=O | 2.2 nM | 7.8 nM | 2.6 nM | 3.9 nM | 270 nM | 1.3 nM | 4.6 nM | 33 nM | 3.9 nM | 14 nM | 17 nM | 19 nM | 0.799 µM | 205 | ILS at 8 mg/kg [14]: 86%
CCCOc1ccc2c3c(c4ccccc4cc13)C(=O)N(CCN(C)C)C2=O | 19 nM | 485 nM | 17 nM | 49 nM | 170 nM | 364 nM | 425 nM | 270 nM | 289 nM | 80 nM | 110 nM | 110 nM | 7.76 µM | 27 | –
CCOc1c2ccccc2c2c3c(cccc13)C(=O)N(CCN(C)C)C2=O | 56 nM | 225 nM | 63 nM | 50 nM | 200 nM | 175 nM | 200 nM | 33 nM | 154 nM | 23 nM | 170 nM | 110 nM | 5.3 µM | 34 | –
CCOc1ccc2c3c(c4ccccc4cc13)C(=O)N(CCN(C)C)C2=O | 2.9 nM | 19 nM | 8 nM | 6.7 nM | 18 nM | 0.8 nM | 10 nM | 63 nM | 9.3 nM | 11 nM | 17 nM | 14 nM | 1.78 µM | 192 | inhibition in vivo at 6 mg/kg [23]: > 100%; ILS at 8 mg/kg [14]: 100%; ILS at 5 mg/kg [24]: 55%
CNCCN1C(=O)c2ccc(OC)c3cc4ccccc4c(c23)C1=O | – | 2160 nM | 41 nM | 27 nM | – | 540 nM | 1350 nM | – | 913 nM | – | – | – | 8.1 µM | 8.9 | –

Continued, in another order:

IC50 [1] | IC50 [2] | IC50 [3] | IC50 [4] | IC50 [5] | IC50 [7] | IC50 [9] | IC50 [10] | IC50 [12] | IC50 [13] | IC50 [15] | SMILES | IC50 [6] | IC50 [8] | Toxicity ratio [11] | further results
4.5 nM | 97 nM | 6 nM | 4.8 nM | 75 nM | 19 nM | 58 nM | 110 nM | 41 nM | 20 nM | – | CCSc1ccc2c3c(c4ccccc4cc13)C(=O)N(CCN(C)C)C2=O | 33 nM | 7.74 µM | 189 | –
– | 39 nM | 77 nM | 64 nM | 120 nM | 116 nM | 78 nM | – | 77 nM | 25 nM | – | CN(C)CCN1C(=O)c2ccc(Cl)c3cc4ccccc4c(c23)C1=O | 50 nM | 4.11 µM | 53 | IC50 [16]: 19 nM; IC50 [17]: 350 nM; IC50 [18]: 70 nM
– | 31 nM | 0.2 nM | 1.3 nM | 8.9 nM | 31 nM | 31 nM | – | 21 nM | 3.9 nM | – | CN(C)CCOc1ccc2c3c(c4ccccc4cc13)C(=O)N(CCN(C)C)C2=O | 3.9 nM | 5.44 µM | 262 | IC50 [19]: 0.58 nM; ILS [20]: inactive; IC50 [21]: 10 nM; IC50 [22]: 2.4 nM
23 nM | 101 nM | 23 nM | 96 nM | 130 nM | 503 nM | 302 nM | 130 nM | 209 nM | 68 nM | 90 nM | CN(C)CCN1C(=O)c2ccc(N(C)C)c3cc4ccccc4c(c23)C1=O | 79 nM | – | 223 | Activity [8]: 46600
